pEC50: −log10 of the molar value.
Key:
[1] = system: Cc1cn([C@H]2C[C@H](O)[C@@H](COP(=O)(O)OP(=O)(O)OP(=O)(O)O)O2)c(=O)[nH]c1=O; test: Ratio of Kcat to Km for HIV1 Reverse transcriptase T165A/M184V mutant; settings: Human immunodeficiency virus 1
[2] = system: Cc1cn([C@H]2C[C@H](O)[C@@H](COP(=O)(O)OP(=O)(O)OP(=O)(O)O)O2)c(=O)[nH]c1=O; test: Activity of HIV1 Reverse transcriptase T165A/M184V mutant; settings: Human immunodeficiency virus 1
[3] = system: Cc1cn([C@H]2C[C@H](O)[C@@H](COP(=O)(O)OP(=O)(O)OP(=O)(O)O)O2)c(=O)[nH]c1=O; test: Ratio of Kcat to Km for HIV1 Reverse transcriptase P119S/T165A mutant; settings: Human immunodeficiency virus 1
[4] = system: Cc1cn([C@H]2C[C@H](O)[C@@H](COP(=O)(O)OP(=O)(O)OP(=O)(O)O)O2)c(=O)[nH]c1=O; test: Activity of HIV1 Reverse transcriptase P119S/T165A mutant; settings: Human immunodeficiency virus 1
[5] = system: Cc1cn([C@H]2C[C@H](O)[C@@H](COP(=O)(O)OP(=O)(O)OP(=O)(O)O)O2)c(=O)[nH]c1=O; test: Activity of HIV1 Reverse transcriptase M184V mutant; settings: Human immunodeficiency virus 1
[6] = system: Cc1cn([C@H]2C[C@H](O)[C@@H](COP(=O)(O)OP(=O)(O)OP(=O)(O)O)O2)c(=O)[nH]c1=O; test: Ratio of Kcat to Km for HIV1 Reverse transcriptase M184V mutant; settings: Human immunodeficiency virus 1
[7] = system: Human immunodeficiency virus 1; test: Antiviral activity against HIV1 pNL4-3 harboring chimeric pTKD infected in TZM-bl cells after 72 hrs by luciferase assay; assay type: functional, organism-based; settings: Human immunodeficiency virus 1, pNL4-3, TZM-bl
Procedure, shortened: (§1)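 TZM-bl cells (LTR-driven luciferase reporter) at 5 × 10^4 per well in RPMI 1640 with 10% dialyzed FBS. They were preincubated 16 h at 37°C with a range of 4′-Ed4T, d4T, 3TC or AZT, then infected with NL4-3-derived clones at MOI 0.01. After 72 h, lysates were read for luciferase, with uninfected background subtracted. EC50 is from % of no-drug signal, reported as mean ± SD of three experiments.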

[8] = system: Human immunodeficiency virus 1; test: Antiviral activity against HIV1 pNL4-3 harboring Reverse transcriptase T165A mutant gene infected in TZM-bl cells after 72 hrs by luciferase assay; assay type: functional, organism-based; settings: Human immunodeficiency virus 1, pNL4-3, TZM-bl; procedure, shortened: as §1
[9] = system: Human immunodeficiency virus 1; test: Antiviral activity against HIV1 pNL4-3 harboring Reverse transcriptase P119S mutant gene infected in TZM-bl cells after 72 hrs by luciferase assay; assay type: functional, organism-based; settings: Human immunodeficiency virus 1, pNL4-3, TZM-bl; procedure, shortened: as §1
[10] = system: Human immunodeficiency virus 1; test: Antiviral activity against HIV1 pNL4-3 harboring Reverse transcriptase P119S/M184V mutant gene infected in TZM-bl cells after 72 hrs by luciferase assay; assay type: functional, organism-based; settings: Human immunodeficiency virus 1, pNL4-3, TZM-bl; procedure, shortened: as §1
[11] = system: Human immunodeficiency virus 1; test: Antiviral activity against HIV1 pNL4-3 harboring Reverse transcriptase P119S/T165A/M184V mutant gene infected in TZM-bl cells after 72 hrs by luciferase assay; assay type: functional, organism-based; settings: Human immunodeficiency virus 1, pNL4-3, TZM-bl; procedure, shortened: as §1
[12] = system: Human immunodeficiency virus 1; test: Antiviral activity against wild-type HIV1 pNL4-3 infected in TZM-bl cells by luciferase assay; assay type: functional, organism-based; settings: Human immunodeficiency virus 1, pNL4-3, TZM-bl; procedure, shortened: as §1
[13] = system: Human immunodeficiency virus 1; test: Antiviral activity against HIV1 pNL4-3 harboring Reverse transcriptase T165A/M184V mutant gene infected in TZM-bl cells after 72 hrs by luciferase assay; assay type: functional, organism-based; settings: Human immunodeficiency virus 1, pNL4-3, TZM-bl; procedure, shortened: as §1
[14] = system: Human immunodeficiency virus 1; test: Antiviral activity against HIV1 pNL4-3 harboring Reverse transcriptase M184V mutant gene infected in TZM-bl cells after 72 hrs by luciferase assay; assay type: functional, organism-based; settings: Human immunodeficiency virus 1, pNL4-3, TZM-bl; procedure, shortened: as §1
[15] = system: Human immunodeficiency virus 1; test: Antiviral activity against HIV1 pNL4-3 harboring Reverse transcriptase P119S/T165A mutant gene infected in TZM-bl cells after 72 hrs by luciferase assay; assay type: functional, organism-based; settings: Human immunodeficiency virus 1, pNL4-3, TZM-bl; procedure, shortened: as §1
[16] = system: Cc1cn([C@H]2C[C@H](O)[C@@H](COP(=O)(O)OP(=O)(O)OP(=O)(O)O)O2)c(=O)[nH]c1=O; test: Activity of HIV1 Reverse transcriptase P119S/M184V mutant; settings: Human immunodeficiency virus 1
[17] = system: Cc1cn([C@H]2C[C@H](O)[C@@H](COP(=O)(O)OP(=O)(O)OP(=O)(O)O)O2)c(=O)[nH]c1=O; test: Ratio of Kcat to Km for HIV1 Reverse transcriptase P119S/M184V mutant; settings: Human immunodeficiency virus 1
[18] = system: Cc1cn([C@H]2C[C@H](O)[C@@H](COP(=O)(O)OP(=O)(O)OP(=O)(O)O)O2)c(=O)[nH]c1=O; test: Activity of HIV1 Reverse transcriptase T165A mutant; settings: Human immunodeficiency virus 1
[19] = system: Cc1cn([C@H]2C[C@H](O)[C@@H](COP(=O)(O)OP(=O)(O)OP(=O)(O)O)O2)c(=O)[nH]c1=O; test: Ratio of Kcat to Km for HIV1 Reverse transcriptase T165A mutant; settings: Human immunodeficiency virus 1

Compound “Human immunodeficiency virus type 1 reverse transcriptase (Human immunodeficiency virus 1) (from UniProt Q72547) T165A,M184V” has a kcat/Km (10'-2/microM/s) [1] of 1.3 and a kcat [2] of 1.4 ×10⁻⁵ /s.

“Human immunodeficiency virus type 1 reverse transcriptase (Human immunodeficiency virus 1) (from UniProt Q72547) P119S,T165A” gave a kcat/Km (10'-2/microM/s) [3] of 5.1, a Km [4] of 0.07 µM and a kcat [4] of 3.6 ×10⁻⁴ /s.

“Human immunodeficiency virus type 1 reverse transcriptase (Human immunodeficiency virus 1) (from UniProt Q72547) M184V” showed a kcat [5] of 3.1 ×10⁻⁴ /s and a kcat/Km (10'-2/microM/s) [6] of 2.6.

In the case of C=C[C@@]1(CO)C=C[C@H](n2cc(C)c(=O)[nH]c2=O)O1, the pEC50 [7] was 5.68, the pEC50 [8] was 6.24 and the pEC50 [9] was 6.29. For the same compound, the pEC50 [10] was 5.86, the pEC50 [11] was 5.71 and the pEC50 [12] was 6.43. For the same compound, the pEC50 [13] was 5.88, the pEC50 [14] was 6.01 and the pEC50 [15] was 6.46.

For “Human immunodeficiency virus type 1 reverse transcriptase (Human immunodeficiency virus 1) (from UniProt Q72547) P119S,M184V”, the Km [16] was 0.18 µM, the kcat [16] was 4 ×10⁻⁵ /s and the kcat/Km (10'-2/microM/s) [17] was 2.2.

For “Human immunodeficiency virus type 1 reverse transcriptase (Human immunodeficiency virus 1) (from UniProt Q72547) T165A”, the Km [18] was 0.1 µM, the kcat [18] was 2.7 ×10⁻⁵ /s and the kcat/Km (10'-2/microM/s) [19] was 2.7.

From ChEMBL document CHEMBL1649255, “Impact of novel human immunodeficiency virus type 1 reverse transcriptase mutations P119S and T165A on 4'-ethynylthymidine analog resistance profile” (Antimicrob Agents Chemother, 2009)
